The test system of one test is HeLa. Put plainly: Cytotoxicity against human HeLa cells assessed as growth inhibition after 72 hrs by MTT assay. Type of test: functional, cell-based. Put shortly: (§1)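 Cells grown in DMEM with 10% FBS, seeded at 10,000 per well, and treated after 24 h with a concentration series ending at […]; pristimerin as positive control. After 72 h, MTT (5 mg/ml) added for 3 h. Formazan dissolved in DMSO, read at 570 nm. IC50 is the concentration giving 50% growth inhibition; mean ± S.D. of three tests in triplicate.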

A short description of test [1]: Antioxidant activity in rat erythrocytes assessed as inhibition of phenyl hydrazine-induced haemolysis after 1 hr. As to conditions: erythrocyte. It counts as functional, cell-based. Put shortly:
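20% PCV erythrocyte suspension made from rat blood. Samples at various concentrations combined with 0.5 mM phenyl hydrazine and erythrocyte suspension in phosphate buffered saline (3 ml total). Incubated 37 °C for 1 h, centrifuged 1000 g for 10 min, supernatant absorbance at 540 nm. α-Tocopherol as positive control.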

The nature of test [2]: Antioxidant activity assessed as nitric oxide scavenging activity after 2.5 hrs by Griess assay. Type of test: functional. Put shortly: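 Sodium nitroprusside, 10 mM in phosphate saline buffer pH 7.4, added to samples at various concentrations and held 2.5 h at room temperature. Nitrite detected with Griess reagent at 546 nm against a blank. Inhibition (%) = (1 − A1/A0)×100, with A0 the control. Ascorbic acid as standard. Means of triplicates from three independent experiments.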
On the technique in general: Griess reagent forms a coloured azo dye with nitrite.

The test system of another test is MCF7. Nature of the test: Cytotoxicity against human MCF7 cells assessed as growth inhibition after 72 hrs by MTT assay. It counts as functional, cell-based. Particulars: MCF7, 72 h. Put shortly:
as §1
(In general: Formazan colour is commonly taken as a measure of viable cells.)

The test system of test [3] is Radical scavenging activity. Nature of the test: Antioxidant activity assessed as DPPH free radical scavenging activity after 15 mins by spectrophotometric analysis. It counts as functional. Put shortly:
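Test samples at several concentrations mixed with stock DPPH (final concentration not stated), made up to 3 ml in methanol, incubated 15 min. Absorbance at 517 nm read against a sample-free blank. Ascorbic acid at various concentrations as standard. Values are means of triplicates from three independent experiments.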
In general terms: The DPPH test is a chemical assay of radical scavenging.

The test system of a further test is SW982. Nature of the test: Cytotoxicity against human SW982 cells assessed as growth inhibition after 72 hrs by MTT assay. Particulars: SW982, 72 h. Type of test: functional, cell-based. Put shortly:
as §1

The source of these data is ChEMBL document CHEMBL2331230, “Synthesis, anticancer and antioxidant activities of 2,4,5-trimethoxy chalcones and analogues from asaronaldehyde: structure-activity relationship” (Eur J Med Chem, 2013).

Structures are written as SMILES. Converted amounts (≈) assume the structure as drawn.

The IC50 is the point on the concentration scale where inhibition reaches its midpoint. On to `COc1cc(OC)c(OC)cc1/C=C/C(=O)c1cccc([N+](=O)[O-])c1`, for which the IC50 was 130 µM with HeLa; 2.209 µg/mL (≈ 6.43 µM) in test [1]; 2.348 µg/mL (≈ 6.84 µM) in test [2]; more than 150 µM with MCF7; 4.309 µg/mL (≈ 12.6 µM) in test [3]; 101 µM with SW982.
